Bioassay records (PubChem)
E coli WT exp: growth inhibitors of wild-type E. coli, primary screen, strain BW25113, expanded library, OD600 | OD600 absorbance | growth inhibition, % at 100 µM | 0.15% of 98,000 active | AID 710, 2007;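 active = growth inhibition above about 50% at one test dose, limit read from the data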;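 note: growth measured after 20 h incubation at 37 °C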
CYP2C19 act: human CYP2C19 activators, primary screen, biochemical, luminescence; recombinant CYP2C19, luciferin-H EGE luminescence; active compounds read high; 0 = fully inhibited enzyme, 1 = untreated enzyme; activation factor at 5 µM; AID 1025, 2008; 96,000 tested, under 10 active;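 active = activation factor of at least 2 at 5 µM in the primary screen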;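 note: 0 = wells with 2.5 mM tranylcypromine and 1 = vehicle-only wells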
CYP2C19 inhib: blockers of cytochrome P450 2C19 activity – biochemical, luminescence, ADME assay, primary screen. P33261. CYP2C19 Supersomes, luciferin-H EGE luminescence, 30 min. inhibition, % at 5 µM. 21% of 96,000 active. AID 778, 2007;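 active = CYP2C19 inhibition above a set limit at 5 µM in the primary screen, cut at about 50% in these data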;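 note: plate controls were negative control wells for no effect and 2.5 mM tranylcypromine positive control for full effect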
tolC growth inh: growth inhibitors of E. coli tolC mutant, primary screen, strain BW25113 ΔtolC::kan, 384-well; OD615; growth inhibition, % at 10 µM (by protocol); 2.2% of 65,000 active;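 active = growth inhibition at or above a cutoff equal to the mean over every tested compound plus 3 SD, cut at about 60% in these data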;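 note: growth measured after 20 h incubation at 37 °C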
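Test system: tolC-deleted E. coli BW25113 | Medium: LB with kanamycin 50 µg/mL | Compound dosing: Single concentration, 10 µM final per compound | Schedule: 37 °C, 20 h exposure | Measured by: OD at 615 nm | Evaluation: Percent growth inhibition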
CYP2C9 act: human CYP2C9 activators, primary screen, biochemical, luminescence; Cytochrome P450 2C9 (Homo sapiens), P11712; recombinant CYP2C9, luciferin-H conversion; active compounds read high; factor 1 = untreated enzyme, 0 = blocked; activation factor at 5 µM; 1.4% of 96,000 active; AID 1024, 2008;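 active = activation factor of 2 or more for CYP2C9 at a 5 µM dose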;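 note: 0 = sulfaphenazole-blocked wells and 1 = vehicle-only wells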
Target sequence (P11712 whole entry, looked up): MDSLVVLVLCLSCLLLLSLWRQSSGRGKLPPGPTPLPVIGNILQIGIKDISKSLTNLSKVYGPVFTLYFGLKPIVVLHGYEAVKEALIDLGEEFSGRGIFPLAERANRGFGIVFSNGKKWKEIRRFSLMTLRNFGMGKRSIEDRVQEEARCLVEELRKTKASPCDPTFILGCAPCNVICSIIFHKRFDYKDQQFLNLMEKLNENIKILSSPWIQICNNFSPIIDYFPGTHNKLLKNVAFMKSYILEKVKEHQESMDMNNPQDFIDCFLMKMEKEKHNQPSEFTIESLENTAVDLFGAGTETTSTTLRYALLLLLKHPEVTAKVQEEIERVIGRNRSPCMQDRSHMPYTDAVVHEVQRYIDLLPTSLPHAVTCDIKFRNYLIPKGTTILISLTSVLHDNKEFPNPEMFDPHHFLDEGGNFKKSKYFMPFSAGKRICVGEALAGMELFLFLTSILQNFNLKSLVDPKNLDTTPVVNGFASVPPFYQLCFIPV
CYP2C9 inhib: blockers of cytochrome P450 2C9 activity – biochemical, luminescence, ADME assay, primary screen | P11712 | CYP2C9 Supersomes, luciferin-H conversion | inhibition, % at 5 µM | 20% of 96,000 active;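 active = blocking of liver enzyme CYP2C9 beyond about 50% at 5 µM, limit read from the data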
An asterisk follows results filed as active. Rows were chosen to be rich in hits. Some 29% of all compounds tested hit in one or more screens of this group.

Results for COc1ccc(C(=O)NCC(=O)NCC2COc3ccccc3O2)cc1 (stereo not given) ?
E coli WT exp: -2.0; CYP2C19 act: 0.6; CYP2C19 inhib: 43.7; CYP2C9 act: 0.6; CYP2C9 inhib: 42.6

Results for CCN(CC)C(=O)CSc1ccccc1N ?
E coli WT exp: -3.0; CYP2C19 act: 0.5; CYP2C19 inhib: 49.1; tolC growth inh: -12.9; CYP2C9 act: 0.8; CYP2C9 inhib: 22.7

How did COC(=O)C(C(=O)OC)N1C(=O)CCC1=O do in these assays?
E coli WT exp: 0.0; CYP2C19 act: 1.1; CYP2C19 inhib: -11.3; tolC growth inh: -13.3; CYP2C9 act: 1; CYP2C9 inhib: -4.0

Results for Cc1c(OCc2ccccc2)c(=O)ccn1Cc1ccccc1 ?
E coli WT exp: -8.0; CYP2C19 act: 0.3; CYP2C19 inhib: 68.0*; tolC growth inh: 3.8; CYP2C9 act: 0.6; CYP2C9 inhib: 36.6

Results for Cc1ccc(-n2nnc3c(=O)n(CC(=O)NCC4CCCO4)cnc32)cc1 (stereo not given) ?
E coli WT exp: 5.0; CYP2C19 act: 1.1; CYP2C19 inhib: -10.3; tolC growth inh: -3.1; CYP2C9 act: 1.3; CYP2C9 inhib: -25.5

How did CCOc1ccccc1-c1nc(-c2ccc(NC(=O)c3ccc(Br)o3)cc2)no1 do in these assays?
E coli WT exp: -2.0; CYP2C19 act: 0.2; CYP2C19 inhib: 76.9*; tolC growth inh: 7.0; CYP2C9 act: 1.3; CYP2C9 inhib: -34.5

How did Nc1cc(N)c(OCC(F)(F)F)cc1OCC(F)(F)F do in these assays?
E coli WT exp: 13.0; CYP2C19 act: 0.3; CYP2C19 inhib: 74.5*; tolC growth inh: -14.4; CYP2C9 act: 0.5; CYP2C9 inhib: 54.9*

What do the screens show for `CSc1nc(-c2ccccc2O)nc(-c2ccccc2O)n1`?
tolC growth inh: -16.3

Results for Cc1ccc(-n2c3c(c(=O)[nH]c2=O)C(NS(=O)(=O)c2ccc(C)cc2)(C(F)(F)F)C(=O)N3)cc1 (stereo not given) ?
E coli WT exp: -3.0; CYP2C19 act: 1.1; CYP2C19 inhib: -6.7; CYP2C9 act: 1.2; CYP2C9 inhib: -20.5

Results for CCOc1ccc(C)cc1S(=O)(=O)n1ccc(C)n1 ?
E coli WT exp: 6.0; CYP2C19 act: 0.5; CYP2C19 inhib: 45.8; tolC growth inh: -2.8; CYP2C9 act: 2.3*; CYP2C9 inhib: -130.3

What do the screens show for `Cc1ccc(S(=O)(=O)NCCOCCNS(=O)(=O)c2ccc(C)cc2)cc1`?
E coli WT exp: -1.0; CYP2C19 act: 0.3; CYP2C19 inhib: 68.0*; tolC growth inh: 7.2; CYP2C9 act: 2*; CYP2C9 inhib: -100.6

Results for Nc1ccccc1SCC(=O)N1CCc2ccccc21 ?
E coli WT exp: 13.0; CYP2C19 act: 0.2; CYP2C19 inhib: 76.5*; tolC growth inh: -2.2; CYP2C9 act: 0.7; CYP2C9 inhib: 33.3

What do the screens show for `Cc1ccc(S(=O)(=O)N2CCN(C(=O)COc3ccc(-c4nnco4)cc3)CC2)cc1`?
E coli WT exp: -6.0; CYP2C19 act: 0.9; CYP2C19 inhib: 10.3; tolC growth inh: -16.5; CYP2C9 act: 0.7; CYP2C9 inhib: 30.4

How did Oc1ccccc1-c1n[nH]c(=S)n1Cc1ccco1 do in these assays?
E coli WT exp: 7.0; CYP2C19 act: 0.8; CYP2C19 inhib: 17.5; CYP2C9 act: 1.1; CYP2C9 inhib: -10.4

What do the screens show for `CCCCOc1ccc(-c2nc(-c3cccnc3)no2)cc1`?
E coli WT exp: -5.0; CYP2C19 act: 0.8; CYP2C19 inhib: 16.4; tolC growth inh: 16.1; CYP2C9 act: 0.9; CYP2C9 inhib: 13.5

What do the screens show for `COc1ccccc1NC(=S)N(CCc1nc2cc(C)c(C)cc2[nH]1)Cc1cccnc1`?
E coli WT exp: -2.0; CYP2C19 act: 0.8; CYP2C19 inhib: 19.2; CYP2C9 act: 1.8; CYP2C9 inhib: -82.5

How did CCCCOC(=O)NC(NCC(O)c1ccccc1)(C(F)(F)F)C(F)(F)F (stereo not given) do in these assays?
E coli WT exp: 1.0; CYP2C19 act: 0.1; CYP2C19 inhib: 90.8*; CYP2C9 act: 0.2; CYP2C9 inhib: 78.0*

Results for CCOC(=O)c1cc2c(ccn2C)n1CC(=O)N1CCN(c2ccccc2)CC1 ?
E coli WT exp: -3.0; CYP2C19 act: 0.7; CYP2C19 inhib: 33.5; tolC growth inh: -11.6; CYP2C9 act: 0.5; CYP2C9 inhib: 47.2

What do the screens show for `Cc1ccc(NC2=C(N3CCCCC3)C(=O)c3ccccc3C2=O)cc1`?
E coli WT exp: -6.0; CYP2C19 act: 0.6; CYP2C19 inhib: 42.7; CYP2C9 act: 0.7; CYP2C9 inhib: 28.4

How did COc1ccc2c(Cl)c(C(=O)NCCCn3ccnc3)sc2c1Cl do in these assays?
E coli WT exp: 1.0; CYP2C19 act: 0.1; CYP2C19 inhib: 88.1*; CYP2C9 act: 0.1; CYP2C9 inhib: 88.2*

What do the screens show for `N#Cc1nc(-c2ccc(F)cc2)oc1NCc1cccc2c1OCO2`?
E coli WT exp: -4.0; CYP2C19 act: 0.8; CYP2C19 inhib: 16.8; tolC growth inh: 11.9; CYP2C9 act: 0.4; CYP2C9 inhib: 63.0*

Results for COc1ccc(Cl)cc1NC(=O)C1CCCO1 (stereo not given) ?
E coli WT exp: -1.0; CYP2C19 act: 0.7; CYP2C19 inhib: 28.6; tolC growth inh: 11.6; CYP2C9 act: 3.1*; CYP2C9 inhib: -213.7

What do the screens show for `CCc1nc(C)cc(N)c1OCc1ccccc1`?
E coli WT exp: 15.0; CYP2C19 act: 1; CYP2C19 inhib: 4.4; tolC growth inh: -7.6; CYP2C9 act: 1; CYP2C9 inhib: 1.2

How did Cc1ncc2c(c1OC(=O)c1ccccc1)COC(C)(C)OC2 do in these assays?
E coli WT exp: 2.0; CYP2C19 act: 0; CYP2C19 inhib: 99.9*; tolC growth inh: 0.5; CYP2C9 act: 0.2; CYP2C9 inhib: 77.6*

How did CSc1ccc(C2C3(C#N)C(N)=NC4(OCCO4)C23C#N)cc1 (stereo not given) do in these assays?
E coli WT exp: 4.0; CYP2C19 act: 0.8; CYP2C19 inhib: 20.4; tolC growth inh: 6.2; CYP2C9 act: 1; CYP2C9 inhib: 2.9

What do the screens show for `COc1cc(-c2nc(S(=O)(=O)c3ccc(C)cc3)c(N3CCOCC3)o2)cc(OC)c1OC`?
E coli WT exp: 1.0; CYP2C19 act: 0.7; CYP2C19 inhib: 32.8; tolC growth inh: -5.8; CYP2C9 act: 0.5; CYP2C9 inhib: 51.4*
